Data as given in article PMC3346673 (Toxicological and environmental chemistry, 2012).

Tests used:
[1] = Hydroxyl radical absorbance capacity; details: Trolox equivalency
[2] = Solubility and stability of NBMI and its Hg complex; type: physicochemical
rats = test: 28 day repeated oral dose toxicity study with clinical chemistry and hematology; type: in vivo, rat (Wistar); details: for Ca^2+ / Cl^− / HCT / HGB / K^+ / Mg^2+ / Na^+ / Phosphorus / RBC: mean
Summary of the method: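 Male and female Wistar rats, 10 of each sex per group, gavaged daily for 28 days with the test compound suspended in corn oil at 0, 0.1, 0.5 or 1.0 g kg−1 body weight day−1.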

[3] = Oral absorption, plasma pharmacokinetics after oral gavage; type: in vivo, rat (Sprague-Dawley); details: for Tmax / half-life: male, Sprague-Dawley, rat, plasma, po
[4] = 0.1, 0.5 and 1.0 g kg^−1 day^−1 gavage, 28 days
[5] = females, 100 mg kg^−1, end of 28 day daily dosing
[6] = females, 500 mg kg^−1, end of 28 day daily dosing
[7] = females, 1000 mg kg^−1, end of 28 day daily dosing
[8] = males, 100 mg kg^−1, end of 28 day daily dosing
[9] = males, 500 mg kg^−1, end of 28 day daily dosing
[10] = males, 1000 mg kg^−1, end of 28 day daily dosing

## O=C(NCCS)c1cccc(C(=O)NCCS)c1 [NBMI, N,N′-bis(2-mercaptoethyl)isophthalamide]
[1]
  HORAC score: 299,000 Trolox units 100g^−1
[2]
  solubility in 95% ethanol or dimethylsulfoxide (DMSO): readily dissolves
  solubility in water: water insoluble
rats; [4]
  deaths and clinical signs: No deaths or abnormal weight loss, ataxia, loss of appetite
  microscopic and histological analysis of organs: None of their organs displayed changes indicating toxic effects
  spleen finding: mild to moderate B-cell proliferation
rats; [5]
  Ca^2+: 10.78 mg/dL
  Cl^−: 103 meq L^−1
  HCT: 43.7%
  HGB: 15.2 gm DL^−1
  K^+: 4.81 meq L^−1
  Mg^2+: 2.64 meq L^−1
  Na^+: 142 meq L^−1
  Phosphorus: 7.82 mg/dL
  RBC: 8.0 mill UL^−1
rats; [6]
  Ca^2+: 10.89 mg/dL
  Cl^−: 105 meq L^−1
  HCT: 42%
  HGB: 15 gm DL^−1
  K^+: 5.08 meq L^−1
  Mg^2+: 2.72 meq L^−1
  Na^+: 143 meq L^−1
  Phosphorus: 8.15 mg/dL
  RBC: 8.0 mill UL^−1
rats; [7]
  Ca^2+: 10.84 mg/dL
  Cl^−: 105 meq L^−1
  HCT: 40%
  HGB: 14 gm DL^−1
  K^+: 4.89 meq L^−1
  Mg^2+: 2.82 meq L^−1
  Na^+: 144 meq L^−1
  Phosphorus: 8.49 mg/dL
  RBC: 7.6 mill UL^−1
rats; [8]
  Ca^2+: 10.64 mg/dL
  Cl^−: 105 meq L^−1
  HCT: 46.2%
  HGB: 15.6 gm DL^−1
  K^+: 4.83 meq L^−1
  Mg^2+: 2.58 meq L^−1
  Na^+: 143 meq L^−1
  Phosphorus: 8.23 mg/dL
  RBC: 8.7 mill UL^−1
rats; [9]
  Ca^2+: 10.6 mg/dL
  Cl^−: 104 meq L^−1
  HCT: 45.1%
  HGB: 15.2 gm DL^−1
  K^+: 5.03 meq L^−1
  Mg^2+: 2.62 meq L^−1
  Na^+: 144 meq L^−1
  Phosphorus: 8.42 mg/dL
  RBC: 8.3 mill UL^−1
rats; [10]
  Ca^2+: 10.53 mg/dL
  Cl^−: 106 meq L^−1
  HCT: 45.5%
  HGB: 15.5 gm DL^−1
  K^+: 5.15 meq L^−1
  Mg^2+: 2.56 meq L^−1
  Na^+: 143 meq L^−1
  Phosphorus: 8.84 mg/dL
  RBC: 8.5 mill UL^−1
[3]; 7 mg/kg
  Tmax: 2.3 ± 1.2 h
  half-life: 328 ± 105 min
[3]; 35 mg/kg
  Tmax: 2.3 ± 1.2 h
  half-life: 336 ± 61.2 min
[3]; oral 7 mg kg^−1, estimated against iv 1 mg kg^−1
  absorbance of NBMI into plasma from oral dose: 13 ± 5.9%
[3]; oral 35 mg kg^−1, estimated against iv 1 mg kg^−1
  absorbance of NBMI into plasma from oral dose: 15 ± 3.6%
